From ChEMBL document CHEMBL1127326, “Antitumor agents. 148. Synthesis and biological evaluation of novel 4 beta-amino derivatives of etoposide with better pharmacological profiles” (1994)

Assays:
[1] = tested on: KB; experiment: Cytotoxicity against KB cells after a 3 day incubation; type: functional, Homo sapiens; conditions: read-out: ID50 (the source's name)
Outline: (§1)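 KB cells (parental ATCC line and resistant variants) exposed to drug at five concentrations […] for 3 days. ID50 is the concentration giving 50% reduction in cell number, derived from the degree of inhibition at the five concentrations.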

[2] = tested on: KB; experiment: Inhibitory dose value is the concentration which affords 50% reduction in the number of KB ATCC cells; type: functional; conditions: Homo sapiens, read-out: ID50 (the source's name); outline: as §1
[3] = tested on: Tumor Cell line; experiment: Drug molar concentration required to inhibit 50% of human tumor cell growth; type: functional
Outline: (§2)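 NCI panel of 54 human tumor lines from eight cancer types, mostly seeded at 20 000 cells/well. Cells were preincubated 24 h without drug, then exposed to five 10-fold dilutions for 48 h, fixed and stained with sulforhodamine B, and read spectrophotometrically. Versus control, GI50 (50% growth inhibition), TGI (0% growth) and LC50 (−50% growth) were calculated; mean graph midpoints average all lines.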

[4] = tested on: Tumor Cell line; experiment: Drug concentration required to inhibit total cell growth; type: functional, Homo sapiens; conditions: read-out: Log TGI (converted); outline: as §2
[5] = tested on: KB; experiment: 50% reduction in the number of KB 7D (topoisomerase II, aMDR) resistant variant; type: functional, Homo sapiens; conditions: read-out: ID50 (the source's name); outline: as §1
[6] = tested on: KB; experiment: 50% reduction in the number of KB V20C resistant variant; type: functional, Homo sapiens; conditions: read-out: ID50 (the source's name); outline: as §1
[7] = tested on: Tumor Cell line; experiment: Drug concentration required to cause 50% cell death; type: functional, Homo sapiens
Outline: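 NCI in vitro panel of 54 human tumor cell lines from eight cancer types, mostly seeded at 20 000 cells/well and preincubated 24 h without drug. Five 10-fold dilutions were then added for a further 48 h. Cells were fixed in situ and stained with sulforhodamine B, and bound dye was read spectrophotometrically. LC50 (−50% growth versus control) was taken from five-point dose-response curves and reported as the log10 mean-graph midpoint across lines.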

[8] = tested on: Tumor Cell line; experiment: 50% of human tumor cell growth; type: functional; outline: as §2
[9] = tested on: A549; experiment: (§3) In vitro anti tumor activity against human non-small cell lung cancer cell lines was determined; type: functional
Outline: (§4)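 NCI in vitro screen of 54 human tumour lines from eight cancer types. Cells seeded mostly at 20 000/well, preincubated 24 h without drug, then exposed to five 10-fold dilutions for 48 h. Cells fixed in situ, stained with sulforhodamine B, bound dye solubilised and read spectrophotometrically. GI50, TGI (0% growth) and LC50 (-50% growth) were taken from dose-response curves relative to control. Mean-graph midpoints averaged across all lines.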

[10] = tested on: EKVX; experiment: as §3; type: functional; outline: as §4
[11] = tested on: HOP-62; experiment: as §3; type: functional; outline: as §4
[12] = tested on: HOP-92; experiment: as §3; type: functional; outline: as §4
[13] = tested on: LXFL 529; experiment: as §3; type: functional; outline: as §4
[14] = tested on: NCI-H226; experiment: as §3; type: functional; outline: as §4
[15] = tested on: NCI-H322M; experiment: as §3; type: functional; outline: as §4
[16] = tested on: NCI-H460; experiment: as §3; type: functional; outline: as §4
[17] = tested on: NCI-H522; experiment: as §3; type: functional; outline: as §4
[18] = tested on: COLO 205; experiment: (§5) In vitro anti tumor activity against human colon tumor cell lines was determined; type: functional; outline: as §4
[19] = tested on: DLD-1; experiment: as §5; type: functional; outline: as §4
[20] = tested on: HCC 2998; experiment: as §5; type: functional; outline: as §4
[21] = tested on: HCT-116; experiment: as §5; type: functional; outline: as §4
[22] = tested on: HCT-15; experiment: as §5; type: functional; outline: as §4
[23] = tested on: HT-29; experiment: as §5; type: functional; outline: as §4
[24] = tested on: KM-20L2; experiment: as §5; type: functional; outline: as §4
[25] = tested on: KM12; experiment: as §5; type: functional; outline: as §4
[26] = tested on: SW-620; experiment: as §5; type: functional; outline: as §4
[27] = tested on: CCRF-CEM; experiment: (§6) In vitro anti tumor activity against human tumor leukemia cell lines was determined; type: functional; outline: as §4
[28] = tested on: HL-60; experiment: as §6; type: functional; outline: as §4
[29] = tested on: K562; experiment: as §6; type: functional; outline: as §4
[30] = tested on: MOLT-4; experiment: as §6; type: functional; outline: as §4
[31] = tested on: RPMI-8226; experiment: as §6; type: functional; outline: as §4
[32] = tested on: SR; experiment: as §6; type: functional; outline: as §4
[33] = tested on: DMS-114; experiment: (§7) In vitro anti tumor activity against human tumor small cell lung cancer cell lines was determined; type: functional; outline: as §4
[34] = tested on: DMS-273; experiment: as §7; type: functional; outline: as §4
[35] = tested on: KB; experiment: 50% reduction in the number of KB ATCC cells; type: functional; conditions: Homo sapiens, read-out: ID50 (the source's name); outline: as §1
[36] = tested on: LOX IMVI; experiment: (§8) In vitro anti tumor activity against human melanoma cell lines was determined; type: functional; outline: as §4
[37] = tested on: M14; experiment: as §8; type: functional; outline: as §4
[38] = tested on: M19-MEL; experiment: as §8; type: functional; outline: as §4
[39] = tested on: Malme-3M; experiment: as §8; type: functional; outline: as §4
[40] = tested on: SK-MEL-28; experiment: as §8; type: functional; outline: as §4
[41] = tested on: SK-MEL-2; experiment: as §8; type: functional; outline: as §4
[42] = tested on: SK-MEL-5; experiment: as §8; type: functional; outline: as §4
[43] = tested on: UACC-257; experiment: as §8; type: functional; outline: as §4
[44] = tested on: UACC-62; experiment: as §8; type: functional; outline: as §4
[45] = tested on: NCI-H23; experiment: as §3; conditions: NCI-H23, read-out: Log GI50 (converted)
[46] = tested on: SF-268; experiment: (§9) In vitro anti tumor activity against human CNS cancer cell lines was determined; type: functional; outline: as §4
[47] = tested on: SF-295; experiment: as §9; type: functional; outline: as §4
[48] = tested on: SF-539; experiment: as §9; type: functional; outline: as §4
[49] = tested on: SNB-19; experiment: as §9; type: functional; outline: as §4
[50] = tested on: SNB-75; experiment: as §9; type: functional; outline: as §4
[51] = tested on: SNB-78; experiment: as §9; type: functional; outline: as §4
[52] = tested on: U-251; experiment: as §9; type: functional; outline: as §4
[53] = tested on: XF498; experiment: as §9; type: functional; outline: as §4
[54] = tested on: 786-0; experiment: (§10) In vitro anti tumor activity against human tumor Renal cancer cell lines was determined; type: functional; outline: as §4
[55] = tested on: ACHN; experiment: as §10; type: functional; outline: as §4
[56] = tested on: CAKI-1; experiment: as §10; type: functional; outline: as §4
[57] = tested on: RXF 393; experiment: as §10; type: functional; outline: as §4
[58] = tested on: SN12C; experiment: as §10; type: functional; outline: as §4
[59] = tested on: TK-10; experiment: as §10; type: functional; outline: as §4
[60] = tested on: UO-31; experiment: as §10; type: functional; outline: as §4
[61] = tested on: IGROV-1; experiment: (§11) In vitro anti tumor activity against human tumor Ovarian cancer cell lines was determined; type: functional; outline: as §4
[62] = tested on: OVCAR-3; experiment: as §11; type: functional; outline: as §4
[63] = tested on: OVCAR-4; experiment: as §11; type: functional; outline: as §4
[64] = tested on: OVCAR-8; experiment: as §11; type: functional; outline: as §4
[65] = tested on: SK-OV-3; experiment: as §11; type: functional; outline: as §4
[66] = tested on: Panel (56 tumour cell lines); experiment: In vitro anti tumor activity against human tumor cell lines was determined; type: functional; outline: as §4

SMILES: COc1cc([C@@H]2c3cc4c(cc3[C@@H](NC3CCN(Cc5ccccc5)CC3)[C@H]3COC(=O)[C@H]23)OCO4)cc(OC)c1O [listing 1 of 2 here]
- IC50 [1]: 27 nM
- IC50 [2]: 27 nM
- GI50 [3]: 174 nM
- TGI [4]: 1480 nM
- IC50 [5]: 50 nM
- IC50 [6]: 26 nM

SMILES: COc1cc([C@@H]2c3cc4c(cc3[C@@H](NCCN3CCCCC3)[C@H]3COC(=O)[C@H]23)OCO4)cc(OC)c1O
- IC50 [1]: 1400 nM
- LC50 [7]: 30900 nM
- TGI [4]: 3310 nM
- GI50 [8]: 372 nM

SMILES: COc1cc([C@@H]2c3cc4c(cc3[C@@H](NC3CCN(Cc5ccccc5)CC3)[C@H]3COC(=O)[C@H]23)OCO4)cc(OC)c1O [listing 2 of 2 here]
- GI50 [9]: 13.8 nM
- GI50 [10]: 776 nM
- GI50 [11]: 26.9 nM
- GI50 [12]: 25.7 nM
- GI50 [13]: 437 nM
- GI50 [14]: 11 nM
- GI50 [15]: 1070 nM
- GI50 [16]: < 10 nM
- GI50 [17]: 83.2 nM
- GI50 [18]: 178 nM
- GI50 [19]: 427 nM
- GI50 [20]: 174 nM
- GI50 [21]: 151 nM
- GI50 [22]: 123 nM
- GI50 [23]: 138 nM
- GI50 [24]: 204 nM
- GI50 [25]: 204 nM
- GI50 [26]: 75.9 nM
- GI50 [27]: 22.4 nM
- GI50 [28]: 13.8 nM
- GI50 [29]: 123 nM
- GI50 [30]: < 10 nM
- GI50 [31]: 53.7 nM
- GI50 [32]: 10 nM
- GI50 [33]: 64.6 nM
- GI50 [34]: 21.9 nM
- IC50 [35]: 24 nM
- IC50 ([1]; Homo sapiens, KB, 72 h): 21 nM
- GI50 ([3]; Homo sapiens, Tumor Cell line): 87.1 nM
- TGI [4]: 525 nM
- IC50 ([5]; Homo sapiens, KB): 97.5 nM
- IC50 ([6]; Homo sapiens, KB): 21.5 nM
- GI50 [36]: 34.7 nM
- GI50 [37]: 47.9 nM
- GI50 [38]: 204 nM
- GI50 [39]: 112 nM
- GI50 [40]: 324 nM
- GI50 [41]: 240 nM
- GI50 [42]: 74.1 nM
- GI50 [43]: 257 nM
- GI50 [44]: 36.3 nM
- GI50 [45]: 40.7 nM
- GI50 [46]: 129 nM
- GI50 [47]: 36.3 nM
- GI50 [48]: 53.7 nM
- GI50 [49]: 93.3 nM
- GI50 [50]: 219 nM
- GI50 [51]: 933 nM
- GI50 [52]: 26.3 nM
- GI50 [53]: 132 nM
- GI50 [54]: 33.1 nM
- GI50 [55]: 18.2 nM
- GI50 [56]: 275 nM
- GI50 [57]: 398 nM
- GI50 [58]: 39.8 nM
- GI50 [59]: 195 nM
- GI50 [60]: 87.1 nM
- GI50 [61]: 38.9 nM
- GI50 [62]: 302 nM
- GI50 [63]: 1120 nM
- GI50 [64]: 97.7 nM
- GI50 [65]: 53.7 nM
- GI50 [66]: 87.1 nM
